Assay results: ChEMBL document CHEMBL3797061, “Characterizing the Covalent Targets of a Small Molecule Inhibitor of the Lysine Acetyltransferase P300” (ACS Med Chem Lett, 2016)
Active and inactive are the calls of the source. The rule behind the calls is not given here.

Tests used:
Tubulin (Sus scrofa) = Tubulin (Sus scrofa) (UniProt P02554+P02550); assay: Inhibition of porcine brain tubulin polymerization assessed as decrease in rate of microtubule formation incubated up to 1 hr by fluorescence analysis
Chain of Tubulin (Sus scrofa) (P02550 whole entry, looked up): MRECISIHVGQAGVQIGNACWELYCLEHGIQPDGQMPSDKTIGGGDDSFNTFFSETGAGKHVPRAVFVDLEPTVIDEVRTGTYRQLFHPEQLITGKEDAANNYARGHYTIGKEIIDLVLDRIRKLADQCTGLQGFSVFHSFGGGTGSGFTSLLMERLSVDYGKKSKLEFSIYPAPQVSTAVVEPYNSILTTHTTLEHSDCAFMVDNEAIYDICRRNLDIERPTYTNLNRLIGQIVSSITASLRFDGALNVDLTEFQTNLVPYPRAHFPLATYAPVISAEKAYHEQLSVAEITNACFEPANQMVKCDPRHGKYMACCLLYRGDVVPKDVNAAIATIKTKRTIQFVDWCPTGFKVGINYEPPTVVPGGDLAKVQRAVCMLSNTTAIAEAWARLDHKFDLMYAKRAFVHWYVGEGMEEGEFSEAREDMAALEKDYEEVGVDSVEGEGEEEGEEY
Chain of Tubulin (Sus scrofa) (P02554 whole entry, looked up): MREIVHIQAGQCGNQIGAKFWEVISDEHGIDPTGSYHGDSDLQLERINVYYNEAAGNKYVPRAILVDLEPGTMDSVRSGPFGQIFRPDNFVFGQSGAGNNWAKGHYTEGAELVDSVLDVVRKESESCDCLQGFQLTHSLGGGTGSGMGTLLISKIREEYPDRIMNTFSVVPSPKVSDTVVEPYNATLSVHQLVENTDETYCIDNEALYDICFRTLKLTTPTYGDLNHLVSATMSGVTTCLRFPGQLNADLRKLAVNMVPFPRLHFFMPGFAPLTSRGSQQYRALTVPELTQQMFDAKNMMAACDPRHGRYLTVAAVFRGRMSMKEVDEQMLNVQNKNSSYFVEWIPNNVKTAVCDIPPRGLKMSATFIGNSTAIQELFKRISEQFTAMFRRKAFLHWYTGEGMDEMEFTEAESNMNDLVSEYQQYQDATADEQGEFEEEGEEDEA
Summary of the method: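 Porcine tubulin was preincubated with compound and polymerization was then followed by a fluorescence assay. Read-outs were the rate of microtubule formation and final polymer mass. CaCl2 served as the positive control for inhibition.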

[1] = target: Histone acetyltransferase p300 (Homo sapiens, UniProt Q09472); assay: Inhibition of recombinant P300 catalytic domain (1284 to 1673 residues) (unknown origin) using FITC- histone H4 peptide (1 to 19 residues) as substrate by electrophoretic mobility shift assay
[2] = target: Heat shock protein HSP 90-beta (Homo sapiens) (UniProt P08238); assay: Binding affinity to HSP90AB1 in HEK293 proteomes assessed as spectral count ratio at 20 uM incubated for 16 hrs by TAMRA biotin-azide dye based LC-MS/MS analysis relative to control
Chain of Heat shock protein HSP 90-beta (Homo sapiens) (P08238 whole entry): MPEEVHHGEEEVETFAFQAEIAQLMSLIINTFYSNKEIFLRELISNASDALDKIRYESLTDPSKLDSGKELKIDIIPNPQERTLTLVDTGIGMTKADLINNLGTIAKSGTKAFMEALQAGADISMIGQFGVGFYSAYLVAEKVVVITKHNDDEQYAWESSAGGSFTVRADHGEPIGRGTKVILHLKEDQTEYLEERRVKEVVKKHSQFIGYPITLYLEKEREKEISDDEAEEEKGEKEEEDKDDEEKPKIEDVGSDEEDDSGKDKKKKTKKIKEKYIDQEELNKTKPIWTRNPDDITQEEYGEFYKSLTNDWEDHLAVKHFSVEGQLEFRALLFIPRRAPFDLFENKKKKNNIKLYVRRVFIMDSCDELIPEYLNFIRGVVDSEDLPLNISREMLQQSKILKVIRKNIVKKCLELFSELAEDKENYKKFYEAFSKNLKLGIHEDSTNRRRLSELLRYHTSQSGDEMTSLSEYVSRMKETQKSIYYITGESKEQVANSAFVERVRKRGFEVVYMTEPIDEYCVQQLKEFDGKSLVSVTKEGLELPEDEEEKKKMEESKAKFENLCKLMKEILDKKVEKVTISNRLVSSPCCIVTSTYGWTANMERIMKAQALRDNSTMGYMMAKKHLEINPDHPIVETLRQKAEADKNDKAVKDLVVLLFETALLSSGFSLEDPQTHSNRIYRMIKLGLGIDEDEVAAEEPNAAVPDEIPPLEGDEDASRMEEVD
Summary of the method: (§1)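 HEK-293 proteome labeled with alkyne probe, then enriched and identified by LC–MS/MS. Spectral counts compared with a no-probe control.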

[3] = target: Tubulin beta-5 chain (Homo sapiens) (UniProt P07437); assay: Binding affinity to TUBB in HEK293 proteomes assessed as spectral count ratio at 20 uM incubated for 16 hrs by TAMRA biotin-azide dye based LC-MS/MS analysis relative to control; summary of the method: as §1
[4] = target: Heat shock 70 kDa protein 1A/1B (Homo sapiens) (UniProt P0DMV8+P0DMV9); assay: Binding affinity to HSPA1A/HSPA1B in HEK293 proteomes assessed as spectral count ratio at 20 uM incubated for 16 hrs by TAMRA biotin-azide dye based LC-MS/MS analysis relative to control; type: protein assay; summary of the method: as §1
[5] = target: Tubulin alpha-8 chain (Homo sapiens) (UniProt Q9NY65); assay: Binding affinity to TUBA8 in HEK293 proteomes assessed as spectral count ratio at 20 uM incubated for 16 hrs by TAMRA biotin-azide dye based LC-MS/MS analysis relative to control; summary of the method: as §1
Chain of Tubulin alpha-8 chain (Homo sapiens) (Q9NY65 whole entry): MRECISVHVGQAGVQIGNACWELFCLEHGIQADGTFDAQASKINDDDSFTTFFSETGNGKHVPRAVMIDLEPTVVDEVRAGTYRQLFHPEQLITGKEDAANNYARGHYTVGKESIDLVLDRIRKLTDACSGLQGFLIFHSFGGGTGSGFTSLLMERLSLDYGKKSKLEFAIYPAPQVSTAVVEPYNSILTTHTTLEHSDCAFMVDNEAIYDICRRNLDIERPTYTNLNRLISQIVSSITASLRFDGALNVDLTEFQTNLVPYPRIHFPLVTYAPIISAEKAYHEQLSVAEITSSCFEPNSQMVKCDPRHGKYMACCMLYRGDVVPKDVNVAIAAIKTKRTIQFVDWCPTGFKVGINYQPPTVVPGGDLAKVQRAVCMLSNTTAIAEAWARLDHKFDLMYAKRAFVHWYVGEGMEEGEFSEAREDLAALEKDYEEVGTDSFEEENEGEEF

HEK293 [6] = assay: Binding affinity to HEK293 proteomes assessed as compound-Cysteine adduct formation at 1 uM incubated for 24 hrs by LC-MS/MS analysis; type: cell-based; details: Homo sapiens
[7] = target: Alpha-enolase (Homo sapiens) (UniProt P06733); assay: Binding affinity to ENO1 in HEK293 proteomes assessed as spectral count ratio at 20 uM incubated for 16 hrs by TAMRA biotin-azide dye based LC-MS/MS analysis relative to control; summary of the method: as §1
Chain of Alpha-enolase (Homo sapiens) (P06733 whole entry): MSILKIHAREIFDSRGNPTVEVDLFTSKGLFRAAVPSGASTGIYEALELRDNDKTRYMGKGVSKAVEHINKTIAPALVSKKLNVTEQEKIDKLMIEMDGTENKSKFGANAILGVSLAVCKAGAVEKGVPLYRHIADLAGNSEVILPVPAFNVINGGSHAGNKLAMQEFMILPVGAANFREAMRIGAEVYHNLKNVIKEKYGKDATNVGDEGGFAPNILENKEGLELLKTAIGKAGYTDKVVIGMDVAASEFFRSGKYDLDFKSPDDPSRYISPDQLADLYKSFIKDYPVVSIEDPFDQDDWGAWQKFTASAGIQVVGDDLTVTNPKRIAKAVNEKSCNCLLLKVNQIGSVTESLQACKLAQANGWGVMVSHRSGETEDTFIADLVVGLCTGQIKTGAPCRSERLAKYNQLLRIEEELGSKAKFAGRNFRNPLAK

[8] = target: Tubulin beta-2A chain (Homo sapiens) (UniProt Q13885); assay: Binding affinity to TUBB2A in HEK293 proteomes assessed as spectral count ratio at 20 uM incubated for 16 hrs by TAMRA biotin-azide dye based LC-MS/MS analysis relative to control; summary of the method: as §1
Chain of Tubulin beta-2A chain (Homo sapiens) (Q13885 whole entry): as the sequence (P02554 whole entry, looked up) above, with V170M, C201S, A296S, V316I, G440E, E441G counted along it

[9] = target: Tubulin alpha-1B chain (Homo sapiens) (UniProt P68363); assay: Binding affinity to TUBA1B in HEK293 proteomes assessed as spectral count ratio at 20 uM incubated for 16 hrs by TAMRA biotin-azide dye based LC-MS/MS analysis relative to control; summary of the method: as §1
Chain of Tubulin alpha-1B chain (Homo sapiens) (P68363 whole entry, looked up): as the sequence (P02550 whole entry, looked up) above, with S136L, G232S, A265I, T340S, E358Q counted along it

[10] = target: 60 kDa heat shock protein, mitochondrial (Homo sapiens) (UniProt P10809); assay: Binding affinity to HSPD1 in HEK293 proteomes assessed as spectral count ratio at 20 uM incubated for 16 hrs by TAMRA biotin-azide dye based LC-MS/MS analysis relative to control; summary of the method: as §1
[11] = target: D-3-phosphoglycerate dehydrogenase (Homo sapiens) (UniProt O43175); assay: Binding affinity to PHGDH in HEK293 proteomes at 20 uM incubated for 16 hrs by TAMRA biotin-azide dye based LC-MS/MS analysis; type: cell-based; summary of the method: as §1
HEK293 [12] = assay: Binding affinity to HEK293 proteomes incubated for 16 hrs using TAMRA-azide dye by SDS-PAGE based fluorescence analysis; type: cell-based; details: Homo sapiens
Summary of the method: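 HEK-293 cell lysate was incubated 16 h with alkyne probe (5–50 μM) and then conjugated to a fluorescent azide by Cu-catalysed [3+2] cycloaddition. Reactions were quenched in loading buffer without boiling. Proteins were resolved by SDS-PAGE and covalent labeling was imaged by in-gel fluorescence.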

[13] = target: Actin, cytoplasmic 1 (Homo sapiens) (UniProt P60709); assay: Binding affinity to ACTB in HEK293 proteomes assessed as spectral count ratio at 20 uM incubated for 16 hrs by TAMRA biotin-azide dye based LC-MS/MS analysis relative to control; summary of the method: as §1
[14] = target: Tubulin alpha-1C chain (Homo sapiens) (UniProt Q9BQE3); assay: Binding affinity to TUBA1C in HEK293 proteomes assessed as spectral count ratio at 20 uM incubated for 16 hrs by TAMRA biotin-azide dye based LC-MS/MS analysis relative to control; summary of the method: as §1
Chain of Tubulin alpha-1C chain (Homo sapiens) (Q9BQE3 whole entry, looked up): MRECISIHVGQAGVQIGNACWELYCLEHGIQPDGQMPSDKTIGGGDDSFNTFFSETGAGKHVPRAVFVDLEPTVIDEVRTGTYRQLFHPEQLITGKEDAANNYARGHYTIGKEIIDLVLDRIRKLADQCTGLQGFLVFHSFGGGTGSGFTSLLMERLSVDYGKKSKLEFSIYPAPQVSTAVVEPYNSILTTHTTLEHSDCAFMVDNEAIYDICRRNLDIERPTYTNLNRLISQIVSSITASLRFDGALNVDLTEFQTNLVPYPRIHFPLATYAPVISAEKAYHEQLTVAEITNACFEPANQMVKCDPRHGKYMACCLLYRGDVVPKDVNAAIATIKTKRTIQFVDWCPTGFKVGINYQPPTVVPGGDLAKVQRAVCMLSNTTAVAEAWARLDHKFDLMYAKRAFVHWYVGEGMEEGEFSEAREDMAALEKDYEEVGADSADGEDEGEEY

[15] = target: Elongation factor 1-alpha 1 (Homo sapiens) (UniProt P68104); assay: Binding affinity to EEF1A1 in HEK293 proteomes assessed as spectral count ratio at 20 uM incubated for 16 hrs by TAMRA biotin-azide dye based LC-MS/MS analysis relative to control; summary of the method: as §1
[16] = target: Eukaryotic initiation factor 4A-I (Homo sapiens) (UniProt P60842); assay: Binding affinity to EIF4A1 in HEK293 proteomes assessed as spectral count ratio at 20 uM incubated for 16 hrs by TAMRA biotin-azide dye based LC-MS/MS analysis relative to control; summary of the method: as §1
[17] = target: Pyruvate kinase PKM (Homo sapiens) (UniProt P14618); assay: Binding affinity to PKM in HEK293 proteomes assessed as spectral count ratio at 20 uM incubated for 16 hrs by TAMRA biotin-azide dye based LC-MS/MS analysis relative to control; summary of the method: as §1
[18] = target: Tubulin alpha-1A chain (Homo sapiens) (UniProt Q71U36); assay: Binding affinity to TUBA1A in HEK293 proteomes assessed as spectral count ratio at 20 uM incubated for 16 hrs by TAMRA biotin-azide dye based LC-MS/MS analysis relative to control; summary of the method: as §1
Chain of Tubulin alpha-1A chain (Homo sapiens) (Q71U36 whole entry, looked up): as the sequence (P02550 whole entry, looked up) above, with S136L, A265I, E358Q counted along it

[19] = target: Tubulin beta-4A chain (Homo sapiens) (UniProt P04350); assay: Binding affinity to TUBB4A in HEK293 proteomes assessed as spectral count ratio at 20 uM incubated for 16 hrs by TAMRA biotin-azide dye based LC-MS/MS analysis relative to control; summary of the method: as §1
Chain of Tubulin beta-4A chain (Homo sapiens) (P04350 whole entry): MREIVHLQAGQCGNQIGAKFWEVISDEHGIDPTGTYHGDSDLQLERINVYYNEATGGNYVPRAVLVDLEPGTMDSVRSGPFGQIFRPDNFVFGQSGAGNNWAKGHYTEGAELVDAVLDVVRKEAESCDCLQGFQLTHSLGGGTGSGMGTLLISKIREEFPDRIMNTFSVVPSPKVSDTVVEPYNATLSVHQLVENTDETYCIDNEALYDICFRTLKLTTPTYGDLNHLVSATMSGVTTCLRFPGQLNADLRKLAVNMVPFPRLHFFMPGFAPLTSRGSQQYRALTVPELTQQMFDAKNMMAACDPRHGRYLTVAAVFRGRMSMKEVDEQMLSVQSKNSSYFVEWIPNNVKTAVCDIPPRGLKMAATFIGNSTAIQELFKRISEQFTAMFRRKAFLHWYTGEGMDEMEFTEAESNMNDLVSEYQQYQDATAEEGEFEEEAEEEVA

HEK293 [20] = assay: Binding affinity to HEK293 proteomes at 1 uM incubated for 16 hrs using TAMRA-azide dye by SDS-PAGE based fluorescence analysis in presence of iodoacetamide; type: cell-based; details: Homo sapiens
Summary of the method: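 Proteomes were preincubated with iodoacetamide before alkyne-probe treatment. Probe labeling then proceeded by click conjugation to a fluorescent azide, SDS-PAGE without boiling, and fluorescence imaging to test for cysteine-directed labeling.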

[21] = target: Creatine kinase B-type (Homo sapiens) (UniProt P12277); assay: Binding affinity to CKB in HEK293 proteomes assessed as spectral count ratio at 20 uM incubated for 16 hrs by TAMRA biotin-azide dye based LC-MS/MS analysis relative to control; summary of the method: as §1
[22] = target: Heterogeneous nuclear ribonucleoprotein H (Homo sapiens) (UniProt P31943); assay: Binding affinity to HNRNPH1 in HEK293 proteomes at 20 uM incubated for 16 hrs by TAMRA biotin-azide dye based LC-MS/MS analysis; type: cell-based; summary of the method: as §1

**Q.** For `CC1=NN(c2ccc(C(=O)O)cc2)C(=O)/C1=C\c1ccc(-c2cc(C)c(C)cc2[N+](=O)[O-])o1`, which inhibition (Tubulin (Sus scrofa)) is on record?
**A.** Dose-dependent effect

**Q.** What does the source list for `C#CCNC(=O)c1ccc(N2N=C(C)/C(=C/c3ccc(-c4cc(C)c(C)cc4[N+](=O)[O-])o3)C2=O)cc1`?
**A.** IC50 [1]: 14.1 µM; fold change (FC) [2]: 16; fold change (FC) [3]: 36; fold change (FC) [4]: 8; fold change (FC) [5]: 64; Activity (HEK293 [6]): Active; fold change (FC) [7]: 7; fold change (FC) [8]: 25; fold change (FC) [9]: 25; fold change (FC) [10]: 24; Activity [11]: Active; Activity (HEK293 [12]): Dose-dependent effect; fold change (FC) [13]: 4; fold change (FC) [14]: 25; fold change (FC) [15]: 12; fold change (FC) [16]: 17; fold change (FC) [17]: 16; fold change (FC) [18]: 25; fold change (FC) [19]: 19; Activity (HEK293 [20]): inactive; fold change (FC) [21]: 9; Activity [22]: Active
